{"source": "ChEMBL document CHEMBL1828498", "about": "“Identification and characterization of a novel integrin-linked kinase inhibitor” (J Med Chem, 2011)", "key": {"[1]": {"tested_on": "SK-BR-3", "experiment": "Reduction in HER2 concentration in human SKBR3 cells expressing constitutively active ILK after 24 hrs by Western blot analysis", "format": "functional, cell-based", "outline": "(§1)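 PC-3 versus stable PC-3/CA-ILK, or SKBR3 versus transient SKBR3/CA-ILK (electroporation, used 48 h after), treated 24 h in 5% FBS medium; immunoblotting with ECL; representative of three experiments.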"}, "[2]": {"tested_on": "SK-BR-3", "experiment": "Reduction in HER2 mRNA expression in human SKBR3 cells expressing constitutively active ILK after 24 hrs by RT-PCR analysis", "format": "functional, cell-based", "outline": "(§2)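 PC-3, PC-3/CA-ILK, SKBR3 and SKBR3/CA-ILK cells treated 24 h in 5% FBS medium; total RNA from 1 × 10^6 cells by Trizol, 1 μg reverse-transcribed, then PCR with gene-specific primers and β-actin reference.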"}, "[3]": {"target": "Cyclin-dependent kinase 5/CDK5 activator 1 (Homo sapiens) (UniProt Q00535+Q15078)", "sequence (Q00535 whole entry)": "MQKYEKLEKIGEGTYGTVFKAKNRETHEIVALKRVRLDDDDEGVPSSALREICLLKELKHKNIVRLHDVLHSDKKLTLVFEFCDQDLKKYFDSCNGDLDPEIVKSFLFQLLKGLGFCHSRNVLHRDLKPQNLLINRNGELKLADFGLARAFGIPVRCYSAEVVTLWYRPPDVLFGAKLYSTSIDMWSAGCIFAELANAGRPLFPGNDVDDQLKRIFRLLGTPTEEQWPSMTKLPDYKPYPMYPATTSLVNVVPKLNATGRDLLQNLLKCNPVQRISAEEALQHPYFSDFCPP", "sequence (Q15078 99-307 partner limits assumed)": "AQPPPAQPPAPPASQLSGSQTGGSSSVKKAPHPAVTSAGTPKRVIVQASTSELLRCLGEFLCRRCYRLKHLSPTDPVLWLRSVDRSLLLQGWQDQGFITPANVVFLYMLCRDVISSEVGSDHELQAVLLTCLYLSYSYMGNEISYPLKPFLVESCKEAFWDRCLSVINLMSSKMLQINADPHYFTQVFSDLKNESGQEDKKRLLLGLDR", "experiment": "Inhibition of CDK5/p25 at 5 uM assessed as remaining activity", "format": "protein-complex assay", "outline": "(§3)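 Panel of 20 recombinant kinases, profiled by a commercial vendor.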"}, "[4]": {"tested_on": "PC-3", "experiment": "Induction of change in cell cycle distribution in human PC3 cells up to 2 uM after 48 hrs by flow cytometry", "format": "functional, cell-based", "outline": "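Treated PC-3 cells harvested, fixed in 100% ethanol, stained 30 min at 37°C in the dark with 80 μg/mL PI, 100 μg/mL RNase, 0.1% Triton X-100. Phase distribution by flow cytometry. Mean ± SD, n = 3. Methods give 48 h exposure; the figure legend gives 24 h in 5% FBS.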"}, "[5]": {"target": "T1, Scaffold protein ILK (Homo sapiens) (UniProt Q13418)", "T1 sequence (whole entry)": "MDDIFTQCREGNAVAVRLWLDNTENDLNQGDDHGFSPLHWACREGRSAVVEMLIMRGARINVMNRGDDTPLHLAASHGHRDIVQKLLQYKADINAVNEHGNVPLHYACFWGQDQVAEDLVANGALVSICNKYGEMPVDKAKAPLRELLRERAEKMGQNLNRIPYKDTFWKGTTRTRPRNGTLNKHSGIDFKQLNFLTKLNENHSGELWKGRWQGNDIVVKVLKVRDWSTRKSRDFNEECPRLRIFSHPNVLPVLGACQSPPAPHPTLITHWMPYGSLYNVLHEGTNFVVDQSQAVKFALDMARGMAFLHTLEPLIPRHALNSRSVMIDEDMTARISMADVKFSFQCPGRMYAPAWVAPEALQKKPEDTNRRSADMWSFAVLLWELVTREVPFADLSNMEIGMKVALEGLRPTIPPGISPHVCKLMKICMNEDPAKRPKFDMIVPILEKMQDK", "experiment": "Inhibition of ILK in human PC3 cells assessed as decrease in GSK3-beta phosphorylation by Western blot analysis", "format": "cell-based", "conditions": "PC-3", "outline": "(§4)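 PC-3 and MDA-MB-231 cells exposed 24 h in 5% FBS medium across a concentration series. Phospho-GSK3β (Ser9) and phospho-MLC (Thr18/Ser19) detected by immunoblot: SDS lysis, primary 1:1000 at 4°C for 2 h, HRP secondary, ECL. Representative of three experiments.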"}, "[6]": {"target": "Protein kinase C alpha type (Homo sapiens) (UniProt P17252)", "experiment": "Inhibition of PKCalpha at 5 uM assessed as remaining activity"}, "[7]": {"tested_on": "PC-3", "experiment": "Reduction in EGFR concentration in human PC3 cells after 24 hrs by Western blot analysis", "format": "functional, cell-based", "outline": "as §1"}, "[8]": {"tested_on": "3-phosphoinositide dependent protein kinase-2, PDK2", "experiment": "Inhibition of PDK2 in human MDA-MB-231 cells assessed as Akt Ser-473 dephosphorylation by Western blot analysis", "format": "functional, cell-based", "outline": "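Cells exposed 24 h in 5% FBS medium, final DMSO 0.1%; lysed in 1% SDS/10 mM EDTA/50 mM Tris pH 8.1, equal protein on SDS-PAGE, nitrocellulose, primary antibody 1:1000 at 4°C for 2 h, HRP secondary 1:5000, ECL detection; blots representative of three independent experiments.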"}, "[9]": {"target": "T1, Scaffold protein ILK (Homo sapiens)", "experiment": "Inhibition of ILK in human MDA-MB-231 cells assessed as decrease in GSK3-beta phosphorylation by Western blot analysis", "format": "cell-based", "outline": "as §4"}, "[10]": {"target": "Glycogen synthase kinase-3 beta (Homo sapiens) (UniProt P49841)", "sequence (P49841 whole entry, looked up)": "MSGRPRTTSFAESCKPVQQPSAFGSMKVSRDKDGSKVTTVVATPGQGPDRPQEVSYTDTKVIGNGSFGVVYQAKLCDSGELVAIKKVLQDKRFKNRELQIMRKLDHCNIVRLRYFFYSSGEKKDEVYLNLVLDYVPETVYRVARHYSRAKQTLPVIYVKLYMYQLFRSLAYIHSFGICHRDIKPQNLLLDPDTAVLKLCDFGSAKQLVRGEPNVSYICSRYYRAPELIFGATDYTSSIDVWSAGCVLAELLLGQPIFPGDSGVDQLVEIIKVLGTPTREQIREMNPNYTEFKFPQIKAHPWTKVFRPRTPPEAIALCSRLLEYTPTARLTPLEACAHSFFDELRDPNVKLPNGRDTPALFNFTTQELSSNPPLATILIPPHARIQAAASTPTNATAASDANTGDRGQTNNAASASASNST", "experiment": "Inhibition of GSK3-beta at 5 uM assessed as remaining activity", "outline": "as §3"}, "[11]": {"target": "Ribosomal protein S6 kinase alpha-1 (Homo sapiens) (UniProt Q15418)", "sequence (Q15418 whole entry)": "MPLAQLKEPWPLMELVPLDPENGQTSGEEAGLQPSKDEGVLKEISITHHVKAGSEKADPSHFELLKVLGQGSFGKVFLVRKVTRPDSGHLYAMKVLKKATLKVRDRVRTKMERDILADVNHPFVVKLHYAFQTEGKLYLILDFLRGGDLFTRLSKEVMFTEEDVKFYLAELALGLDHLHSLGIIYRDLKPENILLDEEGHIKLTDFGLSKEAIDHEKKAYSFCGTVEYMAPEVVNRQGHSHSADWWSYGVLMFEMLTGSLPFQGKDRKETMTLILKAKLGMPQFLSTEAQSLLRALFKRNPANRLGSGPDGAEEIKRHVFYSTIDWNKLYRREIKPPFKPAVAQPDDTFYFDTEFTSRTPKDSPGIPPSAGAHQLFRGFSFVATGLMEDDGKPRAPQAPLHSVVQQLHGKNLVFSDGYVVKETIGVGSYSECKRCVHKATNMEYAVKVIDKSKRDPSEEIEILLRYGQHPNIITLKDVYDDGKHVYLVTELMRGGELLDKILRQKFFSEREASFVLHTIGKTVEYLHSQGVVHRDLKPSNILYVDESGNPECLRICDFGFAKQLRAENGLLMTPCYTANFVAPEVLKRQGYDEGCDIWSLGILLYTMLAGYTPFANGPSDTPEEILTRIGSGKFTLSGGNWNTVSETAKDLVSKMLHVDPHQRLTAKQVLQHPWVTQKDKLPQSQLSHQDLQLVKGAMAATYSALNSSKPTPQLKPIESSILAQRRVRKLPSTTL", "experiment": "Inhibition of Rsk1 at 5 uM assessed as remaining activity"}, "[12]": {"tested_on": "PC-3", "experiment": "Reduction in HER2 mRNA expression in human PC3 cells after 24 hrs by RT-PCR analysis", "format": "functional, cell-based", "outline": "as §2"}, "[13]": {"tested_on": "PC-3", "experiment": "Reduction in HER2 mRNA expression in human PC3 cells expressing constitutively active ILK after 24 hrs by RT-PCR analysis", "format": "functional, cell-based", "outline": "as §2"}, "[14]": {"tested_on": "PC-3", "experiment": "Induction of apoptosis in human PC3 cells assessed as early apoptotic cells at 4 uM by annexin V/PI staining (reference value: 5.6%)", "format": "functional"}, "[15]": {"tested_on": "SK-BR-3", "experiment": "Antiproliferative activity against human SKBR3 cells assessed as suppression of cell viability by MTT assay", "format": "functional, cell-based", "outline": "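Cancer lines seeded 5000/well and nonmalignant PrEC/MEC 8000/well in 10% FBS, 24 h before treatment. Compound exposure 24 h in 5% FBS medium, 0.1% final DMSO. MTT (0.25 mg/mL) for 1 h at 37°C, dye solubilized in DMSO, absorbance read at 570 nm. Mean ± SD, n = 6.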"}, "[16]": {"target": "Receptor-type tyrosine-protein kinase FLT3 (Homo sapiens) (UniProt P36888)", "sequence (P36888 whole entry)": "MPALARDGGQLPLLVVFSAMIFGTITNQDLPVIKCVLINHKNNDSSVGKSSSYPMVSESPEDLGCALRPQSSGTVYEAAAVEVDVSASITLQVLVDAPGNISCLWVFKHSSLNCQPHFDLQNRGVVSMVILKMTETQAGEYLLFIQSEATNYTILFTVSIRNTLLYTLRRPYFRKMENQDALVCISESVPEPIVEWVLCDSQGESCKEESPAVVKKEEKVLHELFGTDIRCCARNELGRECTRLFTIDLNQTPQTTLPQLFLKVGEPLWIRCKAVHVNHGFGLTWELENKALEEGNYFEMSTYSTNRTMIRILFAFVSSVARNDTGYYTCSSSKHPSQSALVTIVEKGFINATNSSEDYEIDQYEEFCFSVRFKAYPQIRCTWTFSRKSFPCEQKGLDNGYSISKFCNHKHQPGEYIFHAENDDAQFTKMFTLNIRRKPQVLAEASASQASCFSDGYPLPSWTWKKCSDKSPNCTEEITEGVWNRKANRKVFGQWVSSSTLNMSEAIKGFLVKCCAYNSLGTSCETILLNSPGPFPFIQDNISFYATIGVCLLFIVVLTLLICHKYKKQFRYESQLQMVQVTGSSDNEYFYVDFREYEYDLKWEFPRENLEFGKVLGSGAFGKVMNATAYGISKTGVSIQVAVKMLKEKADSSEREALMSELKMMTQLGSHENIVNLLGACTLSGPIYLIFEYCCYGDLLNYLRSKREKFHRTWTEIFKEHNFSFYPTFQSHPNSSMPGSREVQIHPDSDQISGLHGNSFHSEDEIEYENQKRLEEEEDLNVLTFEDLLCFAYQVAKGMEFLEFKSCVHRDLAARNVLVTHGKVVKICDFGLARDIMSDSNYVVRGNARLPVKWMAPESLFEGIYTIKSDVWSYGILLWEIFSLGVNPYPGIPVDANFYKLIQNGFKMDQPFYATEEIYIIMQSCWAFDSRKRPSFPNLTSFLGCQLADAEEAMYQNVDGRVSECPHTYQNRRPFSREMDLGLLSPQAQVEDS", "experiment": "Inhibition of Flt3 at 5 uM assessed as remaining activity", "outline": "as §3"}, "[17]": {"target": "T1, Scaffold protein ILK (Homo sapiens)", "experiment": "Inhibition of ILK in human PC3 cells assessed as decrease in phosphorylated ERK1/2 concentration by Western blot analysis", "format": "cell-based", "conditions": "PC-3", "outline": "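PC-3 cells exposed to graded concentrations for 24 h in 5% FBS medium. Immunoblotting for phospho-Tyr397-FAK, ERK1/2, p38 and JNK. Lysis in 1% SDS buffer, primary antibody 1:1000 at 4°C for 2 h, ECL. Three independent experiments.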"}, "[18]": {"target": "Proto-oncogene tyrosine-protein kinase Src (Homo sapiens) (UniProt P12931)", "sequence (P12931 2-536 limits assumed)": "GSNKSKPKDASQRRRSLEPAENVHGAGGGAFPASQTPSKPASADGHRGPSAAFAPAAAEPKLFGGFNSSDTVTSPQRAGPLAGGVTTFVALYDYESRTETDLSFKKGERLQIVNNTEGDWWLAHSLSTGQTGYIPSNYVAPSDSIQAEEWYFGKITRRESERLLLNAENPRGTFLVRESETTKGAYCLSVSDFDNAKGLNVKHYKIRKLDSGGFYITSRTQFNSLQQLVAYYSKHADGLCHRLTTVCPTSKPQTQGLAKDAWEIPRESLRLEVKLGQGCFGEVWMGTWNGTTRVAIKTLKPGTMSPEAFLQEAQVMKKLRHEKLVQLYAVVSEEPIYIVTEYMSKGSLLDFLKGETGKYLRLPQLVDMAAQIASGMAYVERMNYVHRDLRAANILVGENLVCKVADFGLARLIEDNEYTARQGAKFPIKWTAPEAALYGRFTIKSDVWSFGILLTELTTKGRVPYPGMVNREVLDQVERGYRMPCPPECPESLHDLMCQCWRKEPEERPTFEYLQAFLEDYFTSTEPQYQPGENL", "experiment": "Inhibition of cSRC at 5 uM assessed as remaining activity"}, "[19]": {"tested_on": "PC-3", "experiment": "Reduction in YB-1 concentration in human PC3 cells after 24 hrs by Western blot analysis", "format": "functional, cell-based", "outline": "as §1"}, "[20]": {"tested_on": "SK-BR-3", "experiment": "Reduction in YB-1 concentration in human SKBR3 cells expressing constitutively active ILK after 24 hrs by Western blot analysis", "format": "functional, cell-based", "outline": "as §1"}, "[21]": {"tested_on": "PC-3", "experiment": "Induction of apoptosis in human PC3 cells assessed as early apoptotic cells at 1 uM by annexin V/PI staining (reference value: 5.6%)", "format": "functional"}, "[22]": {"tested_on": "PC-3", "experiment": "Induction of apoptosis in human PC3 cells assessed as early apoptotic cells at 3 uM by annexin V/PI staining (reference value: 5.6%)", "format": "functional"}, "[23]": {"tested_on": "PC-3", "experiment": "Reduction in HER2 concentration in human PC3 cells after 24 hrs by Western blot analysis", "format": "functional, cell-based", "outline": "as §1"}}, "note": "Calls of active or inactive are those of the source. The calls are words filed in the database; no cut-off is given here.", "data": [{"smiles": "CNC(=O)CCc1cc(-c2ccc(-c3ccc(C(F)(F)F)cc3)cc2)n(-c2ccc(N3CCNCC3)cc2)n1", "values": [{"measurement": "Activity", "setting": "[1]", "value": "inactive"}, {"measurement": "Activity", "setting": "[2]", "value": "inactive"}, {"measurement": "Activity", "setting": "[3]", "value": 98, "unit": "%"}, {"measurement": "Activity", "setting": "[4]", "value": "inactive"}, {"measurement": "inhibition", "setting": "[5]", "value": "Active"}, {"measurement": "Activity", "setting": "[6]", "value": 97, "unit": "%"}, {"measurement": "Activity", "setting": "[7]", "value": "Dose-dependent effect"}, {"measurement": "inhibition", "setting": "[8]", "value": "Dose-dependent effect"}, {"measurement": "inhibition", "setting": "[9]", "value": "Active"}, {"measurement": "Activity", "setting": "[10]", "value": 142, "unit": "%"}, {"measurement": "Activity", "setting": "[11]", "value": 65, "unit": "%"}, {"measurement": "Activity", "setting": "[12]", "value": "Dose-dependent effect"}, {"measurement": "Activity", "setting": "[13]", "value": "inactive"}, {"measurement": "Activity", "setting": "[14]", "value": 25.2, "unit": "%"}, {"measurement": "IC50", "setting": "[15]", "value": 1800, "unit": "nM"}, {"measurement": "Activity", "setting": "[16]", "value": 66, "unit": "%"}, {"measurement": "inhibition", "setting": "[17]", "value": "Dose-dependent effect"}, {"measurement": "Activity", "setting": "[18]", "value": 91, "unit": "%"}, {"measurement": "Activity", "setting": "[19]", "value": "Dose-dependent effect"}, {"measurement": "Activity", "setting": "[20]", "value": "inactive"}, {"measurement": "Activity", "setting": "[21]", "value": 6.3, "unit": "%"}, {"measurement": "Activity", "setting": "[22]", "value": 12.1, "unit": "%"}, {"measurement": "Activity", "setting": "[23]", "value": "Dose-dependent effect"}]}]}
